How the values were obtained:
[1] = biological target: T1, Glutamate receptor ionotropic, AMPA (Rattus norvegicus, UniProt P19490+P19491+P19492+P19493); experiment: Inhibition of Ionotropic glutamate receptor AMPA mediated depolarization by the compound at a concentration of 200 uM after 20 minutes in rat
Rattus norvegicus [2] = species on record: Rattus norvegicus; experiment: Compound was tested for the stimulation of Phosphoinositide (PI) hydrolysis in rat hippocampus; format: functional, organism-based
In short: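 Slices of neonatal (6–11-day-old) Sprague–Dawley rat hippocampus, labelled with [3H]-myo-inositol. Inositol phosphate accumulation was expressed per 100 000 DPM of total incorporated radiolabel (lipid plus soluble IP fraction) under basal conditions. Concentration–response data were fit with Hill coefficient 1. Mean ± SEM of four experiments.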

Rattus norvegicus [3] = species on record: Rattus norvegicus; experiment: Inhibition of the sensitization of CA1 pyramidal neurons to depolarization by L-AP6 after reversal with L-alpha-AA; format: functional, organism-based; details: Pyramidal neuron
Rattus norvegicus [4] = species on record: Rattus norvegicus; experiment: Inhibition of the sensitization of CA1 pyramidal neurons to depolarization by L-AP6 by the compound at a concentration of 200 uM after 20 minutes; format: functional, organism-based; details: Pyramidal neuron
Rattus norvegicus [5] = species on record: Rattus norvegicus; experiment: Inhibition of the sensitization of CA1 pyramidal neurons to depolarization by L-AP6 by the compound at a concentration of 200 uM before 20 minutes; format: functional, organism-based; details: Pyramidal neuron
[6] = biological target: Metabotropic glutamate receptor 5 (Homo sapiens, UniProt P41594); experiment: Compound was tested for the stimulation of Phosphoinositide (PI) hydrolysis in BHK cells expressing mGluR5a receptor; format: functional, cell-based
In short: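 BHK570 cells stably expressing mGluR5a, kept under 2 μM methotrexate selection in DMEM with 5% heat-inactivated FBS, 2 mM glutamine and 5% CO2. Grown to 60–90% confluence, then labelled 16–20 h with 1 μCi/mL [3H]-myo-inositol. PI hydrolysis was measured by the Thomsen method and normalized to 100 000 DPM of total incorporated label. Mean ± SEM of 3–6 experiments; EC50 from concentration–response curves.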

[7] = biological target: T1, Glutamate receptor ionotropic, AMPA; experiment: Inhibition of Ionotropic glutamate receptor AMPA mediated depolarization by the compound at a concentration of 400 uM after 20 minutes in rat
Rattus norvegicus [8] = species on record: Rattus norvegicus; experiment: Inhibition of the sensitization of CA1 pyramidal neurons to depolarization by L-AP6 by the compound at a concentration of 400 uM after 20 minutes; format: functional, organism-based; details: Pyramidal neuron
Rattus norvegicus [9] = species on record: Rattus norvegicus; experiment: Inhibition of the sensitization of CA1 pyramidal neurons to depolarization by L-AP6 by the compound at a concentration of 400 uM before 20 minutes; format: functional, organism-based; details: Pyramidal neuron
Rattus norvegicus [10] = species on record: Rattus norvegicus; experiment: Inhibition of the sensitization of CA1 pyramidal neurons to depolarization by L-AP6 after reversal with L-alpha-AA by the compound at a concentration of 16 uM after 4 minutes; format: functional, organism-based; details: Pyramidal neuron
In short: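 Rat hippocampal slices. The sensitization was reversed by treating the slices with 2 mM L-α-aminoadipic acid for 10 min.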

Rattus norvegicus [11] = species on record: Rattus norvegicus; experiment: Inhibition of the sensitization of CA1 pyramidal neurons to depolarization by L-AP6 by the compound at a concentration of 16 uM after 4 minutes; format: functional, organism-based; details: Pyramidal neuron
In short: (§1)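 Rat hippocampal slices. Sensitization of CA1 neurons to phosphonate depolarization was measured in the QUIS-effect slice assay.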

Rattus norvegicus [12] = species on record: Rattus norvegicus; experiment: Inhibition of the sensitization of CA1 pyramidal neurons to depolarization by L-AP6 by the compound at a concentration of 16 uM before 4 minutes; format: functional, organism-based; details: Pyramidal neuron; in short: as §1

Metabotropic glutamate receptor 5, sequence (P41594 whole entry): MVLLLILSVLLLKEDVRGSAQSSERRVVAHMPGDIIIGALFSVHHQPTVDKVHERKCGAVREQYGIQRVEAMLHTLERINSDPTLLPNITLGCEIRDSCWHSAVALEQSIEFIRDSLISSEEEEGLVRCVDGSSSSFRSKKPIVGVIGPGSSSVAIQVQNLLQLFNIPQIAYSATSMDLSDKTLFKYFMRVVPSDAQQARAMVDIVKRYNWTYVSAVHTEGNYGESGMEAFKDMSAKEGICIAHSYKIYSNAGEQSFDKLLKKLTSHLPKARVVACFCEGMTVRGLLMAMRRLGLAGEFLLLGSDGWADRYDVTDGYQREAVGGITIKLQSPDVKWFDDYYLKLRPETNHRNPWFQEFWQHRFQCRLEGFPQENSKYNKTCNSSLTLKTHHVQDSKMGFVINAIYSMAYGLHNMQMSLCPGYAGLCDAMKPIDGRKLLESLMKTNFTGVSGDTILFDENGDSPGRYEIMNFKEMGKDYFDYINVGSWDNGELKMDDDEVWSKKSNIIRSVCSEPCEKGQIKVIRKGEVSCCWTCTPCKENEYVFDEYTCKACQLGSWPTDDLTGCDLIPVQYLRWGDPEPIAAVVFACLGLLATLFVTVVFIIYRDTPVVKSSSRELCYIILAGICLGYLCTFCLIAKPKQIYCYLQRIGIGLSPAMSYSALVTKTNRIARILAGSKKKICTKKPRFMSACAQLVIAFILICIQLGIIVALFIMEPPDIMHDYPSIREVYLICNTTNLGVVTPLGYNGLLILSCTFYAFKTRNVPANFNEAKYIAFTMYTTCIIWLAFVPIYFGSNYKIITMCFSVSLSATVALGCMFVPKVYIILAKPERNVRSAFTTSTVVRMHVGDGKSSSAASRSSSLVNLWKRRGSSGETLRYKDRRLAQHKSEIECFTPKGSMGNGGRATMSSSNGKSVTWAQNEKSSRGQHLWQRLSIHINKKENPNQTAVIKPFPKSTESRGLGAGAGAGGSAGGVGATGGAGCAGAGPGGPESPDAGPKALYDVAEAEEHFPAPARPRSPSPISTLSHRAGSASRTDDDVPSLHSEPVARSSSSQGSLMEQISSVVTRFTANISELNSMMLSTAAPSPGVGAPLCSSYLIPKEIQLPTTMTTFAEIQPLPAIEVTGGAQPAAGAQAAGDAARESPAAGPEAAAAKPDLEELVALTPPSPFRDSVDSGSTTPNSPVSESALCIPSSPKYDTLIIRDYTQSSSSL

IC50 [1] | EC50 (Rattus norvegicus [2]) | EC50 [6] | IC50 [7] | SMILES | IC50 (Rattus norvegicus [3]) | IC50 (Rattus norvegicus [4]) | IC50 (Rattus norvegicus [5]) | IC50 (Rattus norvegicus [8]) | IC50 (Rattus norvegicus [9]) | IC50 (Rattus norvegicus [10]) | IC50 (Rattus norvegicus [11]) | IC50 (Rattus norvegicus [12])
69 µM | 18 µM | 11 µM | – | N[C@]1(C(=O)O)C[C@H](n2oc(=O)[nH]c2=O)C1 | > 10000 µM | 7000 µM | > 10000 µM | – | – | – | – | –
– | 53 µM | 49 µM | 390 µM | N[C@]1(C(=O)O)C[C@@H](n2oc(=O)[nH]c2=O)C1 | – | – | – | > 10000 µM | > 10000 µM | – | – | –
– | – | – | – | N[C@@H](Cn1oc(=O)[nH]c1=O)C(=O)O [QUISQUALATE] | – | – | – | – | – | 1900 µM | 40 µM | > 10000 µM

Source: ChEMBL document CHEMBL1132721, “Cyclobutane quisqualic acid analogues as selective mGluR5a metabotropic glutamic acid receptor ligands” (J Med Chem, 1999)
